Test results from ChEMBL document CHEMBL1687708, “Efficacy of oritavancin in a murine model of Bacillus anthracis spore inhalation anthrax” (Antimicrob Agents Chemother, 2008).
Converted amounts (≈) assume the structure as drawn.

What was measured:
Format in all cases: functional
Bacillus cereus [1] = test: Antimicrobial activity against Bacillus cereus ATCC 4342 by broth microdilution method
Method in brief: (§1)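 B. cereus ATCC 4342 went through stepwise selection for 20 cycles in cation-adjusted Mueller-Hinton broth with doubling drug dilutions. Each cycle was seeded from the previous day's 0.5× MIC wells, in two independent rounds per drug. Selectants showing a fourfold or greater MIC rise were passaged 5 days without drug. Their MICs were then read alongside the parent strain. Oritavancin assays carried 0.002% polysorbate 80 throughout.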

Bacillus cereus [2] = test: Antimicrobial activity against Bacillus cereus ATCC 4342 selected after 20 daily cycles of drug selection followed by 5 days of nonselective growth by broth microdilution method; conditions: ATCC 4342, 120 h; method in brief: as §1
Bacillus cereus [3] = test: Ratio of MIC for Bacillus cereus ATCC 4342 selected after 20 daily cycles of drug selection followed by 5 days of nonselective growth to MIC for Bacillus cereus ATCC 4342; method in brief: as §1

Row | Structure (SMILES) | MIC (Bacillus cereus [1]) [µg/mL] | MIC (Bacillus cereus [2]) [µg/mL] | Ratio (Bacillus cereus [3])
1 | CC1(C)S[C@@H]2[C@H](NC(=O)Cc3ccccc3)C(=O)N2[C@H]1C(=O)O [PENICILLIN G] | 0.008 (≈ 0.0239 µM) | > 0.06 | >8
2 | CO[C@H]1/C=C/O[C@@]2(C)Oc3c(C)c(O)c4c(O)c(c(/C=N/N5CCN(C)CC5)c(O)c4c3C2=O)NC(=O)/C(C)=C\C=C\[C@H](C)[C@H](O)[C@@H](C)[C@@H](O)[C@@H](C)[C@H](OC(C)=O)[C@@H]1C [RIFAMPIN] | 0.03 (≈ 0.0365 µM) | 0.25 (≈ 0.304 µM) | 8
